Assay outcomes as filed in PubChem BioAssay.
Only some compounds are listed: those with a hit (about 12% of all), similar ones and a draw of the others.
PKD1 kinase inh: blocks activity of human protein kinase D1. 200,000 tested, 0.056% active. PKD1 kinase fluorescence polarization assay. Q15139. AID 797. inhibition, % (concentration not given with the values)
Lmaj promast: Leishmania major promastigote growth inhibition. 200,000 tested, 9% active. inhibition, % at 10 µM. Leishmania major promastigotes, resazurin fluorescence viability. AID 1063;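 note: promastigotes grown with compound for 44 hours at 28 °C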
Rad51 HR inh: blocks human Rad51 in homologous recombination. inhibition, % at 10 µM. hRad51 DNA strand exchange, fluorescence dequenching. Q06609. 200,000 tested, 0.085% active;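 active = inhibition above 40% at the single screening dose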;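 note: 0% = DMSO control wells and 100% = blanks with heterologous ssDNA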
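Material: Human Rad51 nucleoprotein filaments preassembled on unlabelled ssDNA | Also added: Labelled 47-mer dsDNA for strand exchange | Dosing: Single dose, 10 µM final compound | Schedule: 30-min compound preincubation and 15-min exchange, both room temperature | Technique: Fluorescence dequenching at 485/520 nm | Measure: Percent inhibition relative to plate controls and blanks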
CHOP inh: blocks CHOP induction under ER stress | AID 2732 | inhibition, % at 10 µM | CHO-K1 CHOP-promoter luciferase, tunicamycin-induced, 15-18 h | 220,000 tested, 3.8% active;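 active = compounds that reduced the stress-induced luciferase reporter signal by more than about 70% of percent inhibition, limit read from the data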;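 note: 0% = tunicamycin plus vehicle and 100% = wells without tunicamycin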
Arbovirus inh: arbovirus infection inhibition | 200,000 tested, 0.37% active | arbovirus infection cell-based antiviral screen | inhibition, % at 10 µM | AID 1251; in the data active = inhibition above about 30%
Wee1 degr inh: human Wee1 degradation inhibition, primary screen | P30291 | HeLa Luc-Wee1K328M stability, luciferase luminescence; 100% = proteasome inhibitor MG132 effect | reporter increase, % at 5 µM | 220,000 tested, 1.2% active;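 active = activation above the mean of all tested compounds plus 3 SD, set per screening run, cut at about 8.8% in these data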;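 note: cells exposed to compound for 20 h before luminescence read; 0% = DMSO alone and 100% = MG132 at 30 µM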
* hit, by the source's call; nt = not tested or not shown. Cut-off read from the data, not from the text of the source, unless noted: active = inhibition above about 50%; inactive = the rest.

SMILES	PKD1 kinase inh	Lmaj promast	Rad51 HR inh	CHOP inh	Arbovirus inh	Wee1 degr inh
O=C(CSc1nnc(-c2ccccc2)c(-c2ccccc2)n1)N1CCc2ccccc21	-10.3	56.7*	1.8	66.8	-5.2	0.3
CCSc1nnc(NC(=O)CCc2ccc(OC)cc2)s1	-3.0	-13.1	9.0	58.8	12.3	-4.0
Cc1ccc(S(=O)(=O)NCCC(=O)Nc2cccc(Cl)c2)cc1	11.9	52.3*	nt	30.7	-0.9	1.3
CCOC(=O)c1ccc2ncc(C(=O)OCC)c(NCCCN3CCOCC3)c2c1	-12.1	59.7*	-3.6	-1.2	4.0	6.7
COc1cc(N=c2ssnc2Cl)cc(OC)c1OC	-11.3	-5.5	2.0	94.5*	-4.5	2.7
COc1cc(/C=C2\SC(=Nc3ccccc3)N(CCc3c[nH]c4ccccc34)C2=O)ccc1OC(C)C(=O)O (stereo unspecified)	7.8	-7.4	10.2	-13.8	-13.2	5.0
N#Cc1c(-c2cccnc2)cc(-c2ccccc2)nc1N	nt	nt	10.8	-2.6	nt	2.2
CCOC(=O)CNC(=S)N1CCn2c(nc3ccccc32)C1	-7.5	-0.7	20.8	-4.5	-1.6	0.4
Cc1ccc(CNc2ncc(-c3ccccc3)n2C)o1	-18.4	4.4	-6.5	-20.1	-4.4	0.5
O=C(NCCCc1ccccc1)c1cc([N+](=O)[O-])ccc1Cl	-4.3	-2.9	nt	30.0	-2.5	1.9
COc1ccc(CCNC(=O)C2CCC(CNS(=O)(=O)c3ccccc3)CC2)cc1OC (stereo unspecified)	4.8	1.6	-1.0	6.8	10.9	-2.4
O=C(NC12CC3CC(CC(C3)C1)C2)N(Cc1ccccc1)Cc1ccncc1	0.3	54.7*	nt	0.0	-3.1	1.6
CCOC(=O)c1c(NC(=O)Cn2c(C)nc3ccccc32)sc2c1CCC2	-6.8	-0.4	-4.7	47.7	4.2	1.0
Cc1ccccc1-n1cnc2c(sc3nc(N4CCOCC4)c4c(c32)CCCC4)c1=O	nt	nt	-21.8	24.0	nt	0.3
O=C(NCCCN1CCOCC1)c1c(O)c2ccccc2[nH]c1=O	-2.6	7.5	0.6	4.5	2.9	2.1
CCOC(=O)COc1cccc2c(=O)n(CC(=O)NCCc3ccccc3)ccc12	-8.5	-8.2	5.2	-12.2	-2.8	0.1
Cn1c(O)c(N=NC(=O)c2ccccc2O)c2ccccc21	-4.0	2.7	-3.8	-19.6	1.0	7.0
CCC(C)NCCOCCSc1ccc(Cl)cc1 (stereo unspecified)	-0.7	97.4*	-10.7	-7.3	-11.1	4.7
COc1ccc(/C=C2\CCc3ccccc3C2=O)cc1Cn1nc(C)cc1C	-0.6	74.3*	3.1	70.4*	-9.8	-2.1
CCc1nnc(SCC(=O)NC2CCCC2)nc1CC	-0.9	-3.7	1.8	74.4*	-1.4	-2.3
CCOC(=O)N1CCC(NC(=O)C2CCCN(Cc3nc(-c4cccc(Cl)c4)oc3C)C2)CC1 (stereo unspecified)	-5.5	10.3	3.3	84.7*	9.2	-0.8
Cc1ccc(NC(=S)N(CCN2CCCCC2)Cc2ccco2)cc1Cl	-3.2	34.2	9.2	18.1	7.4	1.4
Cc1ccc2c(c1)c(N=NC(N)=S)c(O)n2Cc1ccccc1	-5.1	43.6	9.8	1.0	-13.3	0.6
O=C(CN(C(=O)c1cccc([N+](=O)[O-])c1)C1CCCCC1)Nc1ccc(Cl)c([N+](=O)[O-])c1	-15.6	70.2*	14.3	47.0	11.8	0.7
COc1ccc(NC(=S)N2CCCN(Cc3cc(C)ccc3C)C2)cc1	6.6	55.5*	16.5	3.1	3.1	3.6
SMILES	PKD1 kinase inh	Lmaj promast	Rad51 HR inh	CHOP inh	Arbovirus inh	Wee1 degr inh
O=C(CN1C(=O)CCC1=O)Nc1nc(-c2ccccn2)cs1	-4.8	-0.4	7.2	20.4	3.0	3.0
Cc1ccc(Nc2nc(Cl)nc(N(C)C#N)n2)cc1	-5.3	97.2*	4.1	-82.0	4.7	-1.3
Cc1cccc(C)c1NC(=S)N1CCCN(Cc2ccc(F)cc2)C1	-8.1	73.1*	4.3	3.2	-5.9	-2.6
CN(C)c1ccc(C(=O)N/N=C/c2cc(Br)cc(Br)c2O)cc1	nt	nt	15.2	90.6*	nt	2.8
COc1ccc(Cn2c(=S)[nH]c3ccsc3c2=O)cc1	-9.2	27.8	-1.4	33.1	2.3	-2.2
CC(C(=O)NCC1CCCO1)n1cc([N+](=O)[O-])cn1 (stereo unspecified)	-7.8	-9.9	-1.4	2.5	4.8	1.8
Cc1cc(C)c2nc(SCC(=O)NC(=O)c3cccn3C)cc(C)c2c1	-1.4	6.8	-2.8	-19.8	-7.3	-1.6
CCCn1c2c(c(=N)c3c1CCC3)CCC2	nt	nt	26.2	-4.6	nt	-0.2
O=[N+]([O-])c1cccc(-c2noc(-c3cccs3)n2)c1	nt	nt	nt	-1.3	nt	-0.4
Cc1sc2ncnc(Sc3nnnn3-c3ccccc3)c2c1C	-1.7	88.7*	1.6	-12.2	-28.7	-1.5
Cc1cc(N/N=C/c2ccc(F)cc2)nc(-n2nc(C)cc2C)n1	nt	nt	nt	89.7*	nt	3.8
COc1ccc(C(c2nnnn2Cc2ccccc2)N2CCN(c3nc4ccccc4s3)CC2)cc1OC (stereo unspecified)	-9.4	100.3*	3.6	44.4	-0.6	2.2
CC(C)COc1ccc(C(=O)OCCN2CCOCC2)cc1	-6.5	-0.5	12.4	18.4	12.5	-1.6
O=C(CN1C(=O)/C(=C2\SC(=S)N(C3CCS(=O)(=O)C3)C2=O)c2ccccc21)Nc1ccccc1 (stereo unspecified)	-13.6	91.3*	-0.8	20.0	20.0	1.4
COc1ccccc1OCCNC1CCCC1	3.6	-3.4	3.7	-16.2	7.7	-0.3
N#CCCn1cc(/C=C2\NC(=S)N(c3ccccc3)C2=O)c(-c2ccc(F)cc2)n1	8.6	0.3	-9.0	79.2*	0.2	-2.8
CC(C)c1ccc(OCC(=O)NCc2ccco2)cc1	-7.6	-4.0	0.8	65.8	-8.3	4.2
C/C(=N\NC(=O)c1cccnc1)c1ccc(OC2OCCOC2Oc2ccc(/C(C)=N/NC(=O)c3cccnc3)cc2)cc1 (stereo unspecified)	-5.6	0.3	-10.4	0.3	-2.6	-1.2
CCn1c(/C=C/c2ccccc2)nc2ccccc2c1=O	-1.2	-1.0	-6.0	37.4	4.5	-3.0
O=C(NNc1ccccc1C(F)(F)F)c1sccc1Br	nt	nt	11.7	-0.6	nt	3.1
Cc1ccccc1CN(CC(=O)Nc1cccc([N+](=O)[O-])c1)S(=O)(=O)c1ccc(Cl)cc1	-0.5	99.6*	7.5	50.5	-13.1	0.5
NC(=O)c1c(NC(=O)C2c3ccccc3Oc3ccccc32)sc2c1CCCCC2	1.0	-3.8	-20.6	73.8*	-14.6	-0.1
COc1ccccc1NS(=O)(=O)c1cc(NC(=O)Nc2cccc(C)c2)ccc1N1CCCCC1	-2.9	43.3	6.6	46.8	14.0	-2.2
Cc1cc(C)c(N(C(=O)CN2C(=O)c3ccccc3S2(=O)=O)C(C(=O)NCC2CCCO2)c2ccc(F)cc2)c(C)c1 (stereo unspecified)	1.7	69.2*	nt	53.4	7.7	-0.8
